These results are taken from ChEMBL document CHEMBL4325828, “The Design, Synthesis, and Characterizations of Spore Germination Inhibitors Effective against an Epidemic Strain of Clostridium difficile” (J Med Chem, 2018).

Molecules are shown by their SMILES.

In this experiment the test system is Clostridioides difficile. The experiment can be described thus: Antibacterial activity against Clostridium difficile R20291 assessed as inhibition of spore germination by measuring heat activated spore germination levels at 125 uM in presence of 6 mM taurocholate and 12 mM glycine measured every minute for 2 hrs by standard optical density assay relative to control. The class given is functional. Set-up: scale not given: the % may be the effect or the level left. In short, it runs like this:
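R20291 spores were screened at a single 125 µM concentration, with germination followed as the fall in absorbance at 580 nm. Compounds not soluble at 125 µM by visual inspection were discarded. Inhibition is relative to untreated spore samples.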
Consider `C[C@H](CCC(=O)NCc1ccc(S(N)(=O)=O)cc1)[C@H]1CC[C@H]2[C@@H]3[C@H](O)C[C@@H]4C[C@H](O)CC[C@]4(C)[C@H]3C[C@H](O)[C@]12C`, for which the Activity came out at 109%.
Consider `C[C@H](CCC(=O)NCCCO)[C@H]1CC[C@H]2[C@@H]3[C@H](O)C[C@@H]4C[C@H](O)CC[C@]4(C)[C@H]3C[C@H](O)[C@]12C`, for which the Activity is recorded as 92%.
In the case of `Cc1csc(NC(=O)CC[C@@H](C)[C@H]2CC[C@H]3[C@@H]4[C@H](O)C[C@@H]5C[C@H](O)CC[C@]5(C)[C@H]4C[C@H](O)[C@]23C)n1` it was 84%; in that of `C[C@H](CCC(=O)NCCCN1C(=O)C(=O)c2ccccc21)[C@H]1CC[C@H]2[C@@H]3[C@H](O)C[C@@H]4C[C@H](O)CC[C@]4(C)[C@H]3C[C@H](O)[C@]12C`, 95%; in that of `C[C@H](CCC(=O)NCc1ccc(N)cc1)[C@H]1CC[C@H]2[C@@H]3[C@H](O)C[C@@H]4C[C@H](O)CC[C@]4(C)[C@H]3C[C@H](O)[C@]12C`, 104%.
Turning to `COc1ccc(CCNC(=O)CC[C@@H](C)[C@H]2CC[C@H]3[C@@H]4[C@H](O)C[C@@H]5C[C@H](O)CC[C@]5(C)[C@H]4C[C@H](O)[C@]23C)c(OC)c1`, the Activity is 101%.
In the case of `C[C@H](CCC(=O)NCc1ccccc1N)[C@H]1CC[C@H]2[C@@H]3[C@H](O)C[C@@H]4C[C@H](O)CC[C@]4(C)[C@H]3C[C@H](O)[C@]12C` it was 95%.
As to `COc1ccc(CNC(=O)CC[C@@H](C)[C@H]2CC[C@H]3[C@@H]4[C@H](O)C[C@@H]5C[C@H](O)CC[C@]5(C)[C@H]4C[C@H](O)[C@]23C)c(OC)c1`, the Activity came out at 85%.
Turning to `C[C@H](CCC(=O)NCc1ccc([N+](=O)[O-])cc1)[C@H]1CC[C@H]2[C@@H]3[C@H](O)C[C@@H]4C[C@H](O)CC[C@]4(C)[C@H]3C[C@H](O)[C@]12C`, the Activity is reported as 88%.
In the case of `C[C@H](CCC(=O)NCCCCNC(=O)OC(C)(C)C)[C@H]1CC[C@H]2[C@@H]3[C@H](O)C[C@@H]4C[C@H](O)CC[C@]4(C)[C@H]3C[C@H](O)[C@]12C`, the Activity was 117%.
For `CCOC(=O)CCCNC(=O)CC[C@@H](C)[C@H]1CC[C@H]2[C@@H]3[C@H](O)C[C@@H]4C[C@H](O)CC[C@]4(C)[C@H]3C[C@H](O)[C@]12C`, the Activity is 95%.
`C[C@H](CCC(=O)NCCCN1C(=O)c2ccccc2C1=O)[C@H]1CC[C@H]2[C@@H]3[C@H](O)C[C@@H]4C[C@H](O)CC[C@]4(C)[C@H]3C[C@H](O)[C@]12C`: the Activity was determined as 82%.
Consider `COC(=O)C(NC(=O)CC[C@@H](C)[C@H]1CC[C@H]2[C@@H]3[C@H](O)C[C@@H]4C[C@H](O)CC[C@]4(C)[C@H]3C[C@H](O)[C@]12C)C(C)C` (stereo not given in full), for which the Activity amounted to 100%.
In the case of `C[C@H](CCC(=O)NCCC#N)[C@H]1CC[C@H]2[C@@H]3[C@H](O)C[C@@H]4C[C@H](O)CC[C@]4(C)[C@H]3C[C@H](O)[C@]12C` it was 112%; in that of `COc1cc(CNC(=O)CC[C@@H](C)[C@H]2CC[C@H]3[C@@H]4[C@H](O)C[C@@H]5C[C@H](O)CC[C@]5(C)[C@H]4C[C@H](O)[C@]23C)cc(OC)c1`, 99%; in that of `C[C@H](CCC(=O)NCCc1cccs1)[C@H]1CC[C@H]2[C@@H]3[C@H](O)C[C@@H]4C[C@H](O)CC[C@]4(C)[C@H]3C[C@H](O)[C@]12C`, 93%.
The figure for `C[C@H](CCC(=O)NCc1ccccc1)[C@H]1CC[C@H]2[C@@H]3[C@H](O)C[C@@H]4C[C@H](O)CC[C@]4(C)[C@H]3C[C@H](O)[C@]12C` is 70%; for `C[C@H](CCC(=O)NCCN1CCCC1)[C@H]1CC[C@H]2[C@@H]3[C@H](O)C[C@@H]4C[C@H](O)CC[C@]4(C)[C@H]3C[C@H](O)[C@]12C` it is 101%.
As to `C[C@H](CCC(=O)NC(CCC(=O)O)C(=O)O)[C@H]1CC[C@H]2[C@@H]3[C@H](O)C[C@@H]4C[C@H](O)CC[C@]4(C)[C@H]3C[C@H](O)[C@]12C` (stereo not given in full), the Activity came to 114%.
In the case of `C[C@H](CCC(=O)NCCCN)[C@H]1CC[C@H]2[C@@H]3[C@H](O)C[C@@H]4C[C@H](O)CC[C@]4(C)[C@H]3C[C@H](O)[C@]12C.Cl`, the Activity amounted to 124%.
Take `C[C@H](CCC(=O)Nc1ccc(N)cc1)[C@H]1CC[C@H]2[C@@H]3[C@H](O)C[C@@H]4C[C@H](O)CC[C@]4(C)[C@H]3C[C@H](O)[C@]12C.Cl`: the Activity is 82%.
Regarding `C[C@H](CCC(=O)NCCCCN)[C@H]1CC[C@H]2[C@@H]3[C@H](O)C[C@@H]4C[C@H](O)CC[C@]4(C)[C@H]3C[C@H](O)[C@]12C.Cl`, the Activity is recorded as 104%.
For the compound `C[C@H](CCC(=O)NCc1cccnc1)[C@H]1CC[C@H]2[C@@H]3[C@H](O)C[C@@H]4C[C@H](O)CC[C@]4(C)[C@H]3C[C@H](O)[C@]12C`, the Activity is on record as 94%.
The figure for `C[C@H](CCC(=O)NCCc1ccccc1)[C@H]1CC[C@H]2[C@@H]3[C@H](O)C[C@@H]4C[C@H](O)CC[C@]4(C)[C@H]3C[C@H](O)[C@]12C` is 104%; for `C[C@H](CCC(=O)NCCN1C(=O)c2ccccc2C1=O)[C@H]1CC[C@H]2[C@@H]3[C@H](O)C[C@@H]4C[C@H](O)CC[C@]4(C)[C@H]3C[C@H](O)[C@]12C` it is 78%; for `C[C@H](CCC(=O)NCC(c1ccccc1)c1ccccc1)[C@H]1CC[C@H]2[C@@H]3[C@H](O)C[C@@H]4C[C@H](O)CC[C@]4(C)[C@H]3C[C@H](O)[C@]12C` it is 101%.
In the case of `C[C@H](CCC(=O)NC(Cc1ccccc1)C(=O)O)[C@H]1CC[C@H]2[C@@H]3[C@H](O)C[C@@H]4C[C@H](O)CC[C@]4(C)[C@H]3C[C@H](O)[C@]12C` (stereo not given in full) it was 108%; in that of `COC(=O)C(Cc1ccccc1)NC(=O)CC[C@@H](C)[C@H]1CC[C@H]2[C@@H]3[C@H](O)C[C@@H]4C[C@H](O)CC[C@]4(C)[C@H]3C[C@H](O)[C@]12C` (stereo not given in full), 84%; in that of `C[C@H](CCC(=O)NCc1ccc(Cl)c(Cl)c1)[C@H]1CC[C@H]2[C@@H]3[C@H](O)C[C@@H]4C[C@H](O)CC[C@]4(C)[C@H]3C[C@H](O)[C@]12C`, 111%.
As to `C[C@H](CCC(=O)NCc1ccccn1)[C@H]1CC[C@H]2[C@@H]3[C@H](O)C[C@@H]4C[C@H](O)CC[C@]4(C)[C@H]3C[C@H](O)[C@]12C`, the Activity is listed as 93%.
